≈ marks a conversion by molar mass, not a printed value.
Assays:
[1] = Terminal half life in rat at 60 mg/kg, ip; type: ADME, organism-based; set-up: dose 60 mg/kg, route intraperitoneal; conditions: in vivo, read-out: beta t1/2 (converted)
Method in brief: (§1)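 Naive rats got a single ip dose of 60 mg/kg, formulated in multisol (propylene glycol:alcohol:water for injection, 5:1:4). Plasma concentration–time profiles were followed, and PK parameters (t1/2, CL/F, Vz/F, AUC, Cmax, tmax, MRT) were derived from them.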

[2] = system: Rattus norvegicus; test: Anticonvulsant activity in ip dosed albino Sprague-Dawley rat assessed as protection against pilocarpine-induced behavioral seizures administered 30 mins post seizure measured after 0.25 to 0.5 hrs; type: functional
Method in brief: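 Status epilepticus was induced in rats with lithium–pilocarpine. Compound was given ip 30 min after the first observed stage 3 or greater motor seizure. The read-out was prevention of further convulsive seizures across various doses in groups of 4–8 rats.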

[3] = system: Mus musculus; test: Teratogenicity in SWV/Fnn mouse assessed as live fetuses at 283 mg/kg, ip on day 8.5 of gestation (reference value: 93.7 %); type: toxicity, organism-based; set-up: dose 283 mg/kg, route intraperitoneal; conditions: in vivo
[4] = Apparent volume of distribution […] in rat at 60 mg/kg, ip; type: ADME, organism-based; set-up: dose 60 mg/kg, route intraperitoneal; conditions: in vivo, read-out: Vz/F; method in brief: as §1
[5] = system: Rattus norvegicus; test: Anticonvulsant activity in ip dosed albino Sprague-Dawley rat assessed as protection against subcutaneous metrazol-induced seizures after 0.25 to 0.5 hrs; type: functional
Method in brief: (§2)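 Each test was run at the previously determined time to peak effect: 0.25–0.5 h after ip dosing, or 0.5–1 h after oral dosing. Groups of 4–8 animals received various doses until at least two points fell between 0% and 100% protection or minimal toxicity.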

[6] = system: Mus musculus; test: Teratogenicity in SWV/Fnn mouse assessed as normal fetuses at 283 mg/kg, ip on day 8.5 of gestation (reference value: 100 %); type: toxicity, organism-based; set-up: dose 283 mg/kg, route intraperitoneal; conditions: in vivo
[7] = AUC in rat at 60 mg/kg, ip; type: ADME, organism-based; set-up: dose 60 mg/kg, route intraperitoneal; conditions: plasma; method in brief: as §1
[8] = Tmax in rat at 60 mg/kg, ip; type: ADME, organism-based; set-up: dose 60 mg/kg, route intraperitoneal; conditions: in vivo; method in brief: as §1
[9] = system: Mus musculus; test: Teratogenicity in SWV/Fnn mouse assessed as normal fetuses at 141 mg/kg, ip on day 8.5 of gestation (reference value: 100 %); type: toxicity, organism-based; set-up: dose 141 mg/kg, route intraperitoneal; conditions: in vivo
[10] = system: Mus musculus; test: Anticonvulsant activity in ip dosed albino CF1 mouse assessed as protection against subcutaneous metrazol-induced seizures after 0.25 to 0.5 hrs; type: functional; conditions: albino CF1, 0.5 h; method in brief: as §2
[11] = system: Mus musculus; test: Anticonvulsant activity in ip dosed albino CF1 mouse assessed as protection against 44 mA-current- for 3 secs induced seizures after 0.25 to 0.5 hrs by 6Hz psychomotor seizure test; type: functional; method in brief: as §2
[12] = Neurotoxicity in po dosed albino Sprague-Dawley rat assessed as minimal motor impairment after 0.5 to 1 hr; type: toxicity, organism-based; conditions: in vivo; method in brief: as §2
[13] = Cmax in rat at 60 mg/kg, ip; type: ADME, organism-based; set-up: dose 60 mg/kg, route intraperitoneal; conditions: in vivo; method in brief: as §1
[14] = Mean residence time in rat at 60 mg/kg, ip; type: ADME, organism-based; set-up: dose 60 mg/kg, route intraperitoneal; conditions: in vivo; method in brief: as §1
[15] = system: Mus musculus; test: Teratogenicity in SWV/Fnn mouse assessed as resorption at 141 mg/kg, ip on day 8.5 of gestation (reference value: 6.3 %); type: toxicity, organism-based; set-up: dose 141 mg/kg, route intraperitoneal; conditions: in vivo
[16] = Apparent clearance in rat at 60 mg/kg, ip; type: ADME, organism-based; set-up: dose 60 mg/kg, route intraperitoneal; conditions: in vivo; method in brief: as §1
[17] = system: Hippocampus; test: Protection against kainic acid-induced spontaneous electrographic seizures in combined medial entorhinal cortex hippocampal brain slices of albino Sprague-Dawley rat assessed as burst rate at 100 uM after 1 week relative to control; type: functional
Method in brief: (§3)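 Rat brain slices showing spontaneous bursting were exposed to 100 μM compound. Burst rate and burst duration were expressed as % of control ± SEM.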

[18] = Neurotoxicity in ip dosed albino CF1 mouse assessed as minimal motor impairment after 0.25 to 0.5 hrs; type: toxicity, organism-based; conditions: in vivo; method in brief: as §2
[19] = Neurotoxicity in ip dosed albino Sprague-Dawley rat assessed as minimal motor impairment after 0.25 to 0.5 hrs; type: toxicity, organism-based; conditions: in vivo; method in brief: as §2
[20] = system: Mus musculus; test: Teratogenicity in SWV/Fnn mouse assessed as fetuses with neural tube defects at 283 mg/kg, ip on day 8.5 of gestation relative to vehicle-treated control; type: toxicity, organism-based; set-up: dose 283 mg/kg, route intraperitoneal; conditions: in vivo
[21] = system: Hippocampus; test: Protection against kainic acid-induced spontaneous electrographic seizures in combined medial entorhinal cortex hippocampal brain slices of albino Sprague-Dawley rat assessed as burst duration at 100 uM after 1 week relative to control; type: functional; method in brief: as §3
[22] = system: Mus musculus; test: Teratogenicity in SWV/Fnn mouse assessed as live fetuses at 141 mg/kg, ip on day 8.5 of gestation (reference value: 93.7 %); type: toxicity, organism-based; set-up: dose 141 mg/kg, route intraperitoneal; conditions: in vivo
[23] = system: Mus musculus; test: Teratogenicity in SWV/Fnn mouse assessed as resorption at 283 mg/kg, ip on day 8.5 of gestation (reference value: 6.3 %); type: toxicity, organism-based; set-up: dose 283 mg/kg, route intraperitoneal; conditions: in vivo
[24] = system: Mus musculus; test: Anticonvulsant activity in ip dosed albino CF1 mouse assessed as protection against 32 mA-current- for 3 secs induced seizures after 0.25 to 0.5 hrs by 6Hz psychomotor seizure test; type: functional; method in brief: as §2
[25] = system: Rattus norvegicus; test: Anticonvulsant activity in po dosed albino Sprague-Dawley rat assessed as protection against maximal electroshock-induced seizures after 0.5 to 1 hr; type: functional; method in brief: as §2
[26] = system: Mus musculus; test: Anticonvulsant activity in ip dosed albino CF1 mouse assessed as protection against maximal electroshock-induced seizures after 0.25 to 0.5 hrs; type: functional; method in brief: as §2
[27] = system: Mus musculus; test: Teratogenicity in SWV/Fnn mouse assessed as fetuses with neural tube defects at 141 mg/kg, ip on day 8.5 of gestation relative to vehicle-treated control; type: toxicity, organism-based; set-up: dose 141 mg/kg, route intraperitoneal; conditions: in vivo
[28] = Solubility of the compound in 5:1:4 solution of propylene glycol, alcohol and water; type: physicochemical
[29] = Solubility of the compound in water; type: physicochemical

CCC[C@H](C(N)=O)[C@@H](C)CC
half-life [1]: 1.5 h
ED50 [2]: 94 mg/kg
Activity [3]: 92.5%
Vd/F [4]: 3.9 L/kg
ED50 [5]: 14 mg/kg
Activity [6]: 100%
AUC [7]: 32900 ng·h/mL
Tmax [8]: 0.5 h
Activity [9]: 100%
ED50 [10]: 69 mg/kg
ED50 [11]: 59 mg/kg
TD50 [12]: 124 mg/kg
Cmax [13]: 21700 ng/mL
MRT [14]: 1.8 h
Activity [15]: 5.8%
CL/F [16]: 30 mL/min/kg
Activity [17]: 109%
TD50 [18]: 126 mg/kg
TD50 [19]: 34 mg/kg
Activity [20]: 0%
Activity [21]: 45%
Activity [22]: 94.2%
Activity [23]: 7.5%
ED50 [24]: 27 mg/kg
ED50 [25]: 48 mg/kg
ED50 [26]: 75 mg/kg
Activity [27]: 0%

CCCC(C(N)=O)C(C)CC (racemic)
half-life [1]: 1.1 h
ED50 [2]: 84 mg/kg
Activity [3]: 86.6%
Vd/F [4]: 3 L/kg
ED50 [5]: 21 mg/kg
Activity [6]: 87%
AUC [7]: 31300 ng·h/mL
Tmax [8]: 0.75 h
Activity [9]: 93%
ED50 [10]: 62 mg/kg
ED50 [11]: 45 mg/kg
TD50 [12]: 131 mg/kg
Cmax [13]: 14100 ng/mL
MRT [14]: 1.8 h
Activity [15]: 7.5%
CL/F [16]: 30 mL/min/kg
solubility [28]: 27 mg/mL (≈ 172 mM)
Activity [17]: 76%
TD50 [18]: 88 mg/kg
TD50 [19]: 49 mg/kg
Activity [20]: 0%
solubility [29]: 1.5 mg/mL (≈ 9.54 mM)
Activity [21]: 145%
Activity [22]: 92.5%
Activity [23]: 13.4%
ED50 [24]: 27 mg/kg
ED50 [25]: 29 mg/kg
ED50 [26]: 71 mg/kg
Activity [27]: 0%

CCC[C@@H](C(N)=O)[C@H](C)CC [(2R,3R)-SEC-BUTYLPROPYLACETAMIDE]
half-life [1]: 1.1 h
ED50 [2]: 98 mg/kg
Activity [3]: 77.1%
Vd/F [4]: 3.6 L/kg
ED50 [5]: 15 mg/kg
Activity [6]: 94.6%
AUC [7]: 26400 ng·h/mL
Tmax [8]: 0.5 h
Activity [9]: 100%
ED50 [10]: 53 mg/kg
ED50 [11]: 52 mg/kg
TD50 [12]: 102 mg/kg
Cmax [13]: 18000 ng/mL
MRT [14]: 1.5 h
Activity [15]: 7.5%
CL/F [16]: 36.7 mL/min/kg
Activity [17]: 77%
TD50 [18]: 94 mg/kg
TD50 [19]: 34 mg/kg
Activity [20]: 5.4%
Activity [21]: 94%
Activity [22]: 92.5%
Activity [23]: 22.9%
ED50 [24]: 38 mg/kg
ED50 [25]: 79 mg/kg
ED50 [26]: 70 mg/kg
Activity [27]: 0%

Reference: ChEMBL document CHEMBL2417510, “Stereoselective pharmacodynamic and pharmacokinetic analysis of sec-Butylpropylacetamide (SPD), a new CNS-active derivative of valproic acid with unique activity against status epilepticus” (J Med Chem, 2013)
